Test results published in article PMC6092455 (International Journal for Parasitology: Drugs and Drug …, 2018).
“Also recorded” adds a separate entry of the source.

Experiments:
[1] = biological target: T1, B. divergens proteasome β5 subunit (chymotrypsin-like activity) (Babesia divergens, UniProt A0AAD9GDK3); experiment: Suc-LLVY-AMC proteasome activity assay with B. divergens crude cell lysates; format: biochemical; conditions: for inhibition at 1 µM: read-out: Reduction of Suc-LLVY-AMC measured activity
T1 sequence (A0AAD9GDK3 69-280): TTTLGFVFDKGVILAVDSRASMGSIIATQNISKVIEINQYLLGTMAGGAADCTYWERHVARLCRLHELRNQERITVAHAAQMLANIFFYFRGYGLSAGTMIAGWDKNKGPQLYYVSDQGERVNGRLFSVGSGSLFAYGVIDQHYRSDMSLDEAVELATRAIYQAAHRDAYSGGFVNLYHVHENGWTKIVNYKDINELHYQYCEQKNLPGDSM
In short: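 Crude lysate made from B. divergens-infected RBCs (~15% parasitemia): saponin lysis, PBS washes, sonication in 20 mM HEPES pH 8.0, 1 µM E64, 0.03% SDS, 1 mM ATP; pooled from 10 cultures. Lysate pre-incubated 30 min at 37 °C with 1 µM test compound. Then 10 µM Suc-LLVY-AMC added; fluorescence 360/465 nm read every 1 min for 1 h at 37 °C. Run in triplicate.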

HeLa cells = experiment: Cell toxicity assay, HeLa cells; format: cell-based, human; conditions: for IC50: Homo sapiens, HeLa, 48 h, read-out: IC50 values, HeLa cells, 48 h, AlamarBlue
B. microti [2] = experiment: Pre-treatment of B. microti infected red blood cells prior to mouse infection; format: in vivo, Babesia microti; conditions: infected blood pre-treated with 400 nM for 1 h
In short: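 Infected blood pooled from three B. microti-infected mice (50% parasitemia). Exposed to test compound at 400 nM final, or to matching DMSO, for 1 h at 37 °C, 5% CO₂. Then injected i.p. (150 µl, 800 × 10⁶ infected RBCs) into three treated and three control BALB/c mice. Parasitemia counted daily for 8 DPI on Diff-Quik thin smears; Cmax and Tmax calculated in R.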

B. microti [3] = experiment: Parasitemia in B. microti infected mice treated on 5 and 6 DPI; format: in vivo, Babesia microti; conditions: BALB/c mice, 0.75 mg/kg i.p. on 5 and 6 DPI
In short: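 Eight female BALB/c mice infected i.p. with B. microti-infected blood (150 µl, 50% parasitemia, ~800 × 10⁶ infected RBCs). Test compound at 0.75 mg/kg in PBS, or vehicle, given i.p. on 5 and 6 DPI (four mice per group). Parasitemia read as percent from thin blood smears taken by tail snip; blood collected on 7 DPI.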

[4] = tested on: B. microti proteasome (chymotrypsin-like activity); experiment: Suc-LLVY-AMC activity assay on B. microti lysates from treated mice; format: in vivo, Babesia microti; conditions: mice treated 0.75 mg/kg on 5 and 6 DPI, pooled blood collected 7 DPI
B. microti [5] = experiment: Treatment of B. microti infected mice; format: in vivo, Babesia microti
In short: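 Six female BALB/c mice (~20 g) infected i.p. with 150 µl B. microti-infected blood (50% parasitemia, ~800 × 10⁶ infected RBCs). Dosed i.p. daily from 1 to 7 DPI with test compound at 0.75 mg/kg in PBS or with vehicle (150 µl; three mice each). Activity and appearance observed. Parasitemia counted daily to 15 DPI on tail-snip thin smears. AUC (Riemann sums), Cmax and Tmax compared by t-test.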

[6] = rats; ref Yang et al., 2011; cited from earlier work
PMJ2R mouse macrophages = experiment: Cell viability assay, PMJ2R mouse macrophages; format: cell-based; conditions: 200 nM, 48 h
In short: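 PMJ2R macrophages grown in RPMI 1640 with gentamicin, amphotericin B and 10% heat-inactivated FCS. Serially diluted test compound added to cultures, with 0.004% DMSO in medium as control. Medium changed every 12 h; 48 h at 37 °C, 5% CO₂. Calcein AM (live) and ethidium homodimer III (dead) staining, counted by flow cytometry. Triplicate cultures; mean ± SD; unpaired t-test.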

[7] = BALB/c mice, 0.75 mg/kg i.p. daily 1-7 DPI

Row | Compound | inhibition at 1 µM [1] | IC50 (HeLa cells) | Reduction of Cmax (parasitemia) on Tmax (7 DPI) compared to control group (B. microti [2]) | Parasite load (parasitemia, mean) at 5 DPI (B. microti [3]; 5 DPI) | Parasite load (parasitemia, mean) at 7 DPI (B. microti [3]; 7 DPI) | Reduction of Suc-LLVY-AMC activity in B. microti lysates compared to untreated control [4] | Adverse effects on spontaneous activity and physical appearance of mice (B. microti [5]; [7]) | Peak parasitemia levels and area under curve (AUC) compared to PBS (B. microti [5]; [7]) | Microscopic appearance of non-parasited RBCs (B. microti [5]; BALB/c mice, 0.75 mg/kg i.p. daily 1-7 DPI (data not shown)) | Parasitemia on 5, 6 and 7 DPI compared to untreated control (B. microti [5]; daily intra-peritoneal treatment of infected mice) | Reduction of Suc-LLVY-AMC measured activity ([1]; 1 μM inhibitor, pilot experiments (data not shown)) | Plasma clearance [6] | Terminal half-life [6] | Tissue distribution [6] | Toxicity to PMJ2R macrophages (PMJ2R mouse macrophages) | Survival rate of PMJ2R cells (PMJ2R mouse macrophages; medium changed every 12 h) | Fold more potent against B. divergens compared to HeLa (HeLa cells; ratio of IC50 values HeLa / B. divergens ex vivo culture)
1 | CC(C)C[C@H](NC(=O)[C@H](Cc1ccccc1)NC(=O)c1cnccn1)B(O)O [Bortezomib, bortezomib] | 96% | 0.007 ± 0.001 µM | – | – | – | – | – | – | – | – | – | – | – | – | – | – | –
2 | CC(C)C[C@H](NC(=O)[C@H](CCc1ccccc1)NC(=O)CN1CCOCC1)C(=O)N[C@@H](Cc1ccccc1)C(=O)N[C@@H](CC(C)C)C(=O)[C@@]1(C)CO1 [Carfilzomib] | > 90% | 0.059 ± 0.036 µM | 31.2% | 47.4 ± 6.3% | 41.5 ± 2.9% | 33% | no adverse effects | significantly reduced | did not change | lower parasitemia | completely inhibiting this activity | 195 to 319 mL/min/kg | 5 to 20 min | rapid and wide tissue distribution | did not show any toxicity; also recorded: did not affect cell viability | 71.1% | 2–3.5 fold
